Laboratory results published in PMC3065392 (Lipids, 2010).

Target: T1, ADRP (adipose differentiation-related protein) (Mus musculus, UniProt P43883)
T1 sequence (P43883 2-425): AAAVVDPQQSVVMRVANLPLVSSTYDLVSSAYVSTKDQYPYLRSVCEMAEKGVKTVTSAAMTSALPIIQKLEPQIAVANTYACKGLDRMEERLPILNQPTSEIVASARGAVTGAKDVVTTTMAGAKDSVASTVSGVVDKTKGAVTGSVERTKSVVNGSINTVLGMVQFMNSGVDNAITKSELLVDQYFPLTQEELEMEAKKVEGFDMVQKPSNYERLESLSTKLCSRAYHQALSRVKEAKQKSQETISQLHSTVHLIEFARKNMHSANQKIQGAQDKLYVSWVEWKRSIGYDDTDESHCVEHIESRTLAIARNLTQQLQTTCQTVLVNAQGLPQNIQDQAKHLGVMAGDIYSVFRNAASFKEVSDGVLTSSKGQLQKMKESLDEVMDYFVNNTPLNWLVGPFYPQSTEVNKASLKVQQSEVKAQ
Experiment: fluorescence saturation binding titration, single-site fit
Outline: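 Stepwise titration of the NBD-labelled lipid (NBD-sphingomyelin or NBD-phosphatidylcholine, 100 µM stock) into ADRP (180 nM) in 10 mM phosphate buffer, pH 7.4. After each addition, samples were mixed 3–4 min at 25°C and the NBD probe was excited; emission 490–600 nm was integrated and corrected for blank and background. Kd and Bmax come from a single-site fit of three independent measurements (mean ± SE).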

SMILES | Kd
CCCCCCCCCCCCCCCC(=O)OC[C@H](COP(=O)([O-])OCC[N+](C)(C)C)OC(=O)CCCCCNc1ccc([N+](=O)[O-])c2nonc12 [NBD-phosphatidylcholine, 2-(6-(7-nitrobenz-2-oxa-1,3-diazol-4-yl)amino)hexanoyl-1-hexadecanoyl-sn-glycero-3-phosphocholine] | 15 ± 3 nM
CCCCCCCCCCCCC/C=C/[C@@H](O)[C@H](COP(=O)([O-])OCC[N+](C)(C)C)NC(=O)CCCCCNc1ccc([N+](=O)[O-])c2nonc12 [NBD-sphingomyelin, 6-((N-(7-nitrobenz-2-oxa-1,3-diazol-4-yl)amino)-hexanoyl)sphingosyl-phosphocholine] | 257 ± 64 nM
